# Assay results pooled from the literature.
# Target: Mitogen-activated protein kinase 10 (MAPK10, Homo sapiens, UniProt P53779)
SMILES,observed,action,method,concentration,quantity,result
C1=C/COCc2cc(ccc2OCCN2CCCC2)Nc2nccc(n2)-c2cccc(c2)COC/1,cell-free assay,,,0.1 µM,remaining signal,33%
C#Cc1cc(-c2cc(Nc3nc(N[C@@H](C)c4ccc(F)cn4)ncc3Cl)n[nH]2)ccc1C=O,enzyme activity,inhibitor,,0.2 µM,inhibition,6.29%
C=CC(=O)N1CCC([C@@H]2CCNc3c(C(N)=O)c(-c4ccc(Oc5ccccc5)cc4)nn32)CC1,enzyme activity,inhibitor,,1 µM,inhibition,25%
CN1CCN(C(=O)c2ccc(NC(=O)Nc3ccc(N(C)c4ccnc(Nc5ccc(CS(C)(=O)=O)cc5)n4)cc3)cc2)CC1,binding,,,1 µM,remaining binding,8.6%
CCCCC(=O)Nc1ccc(-c2ccc3ncn(CCC)c(=O)c3c2)cn1,binding,,competition with immobilised ligand,0.5 µM,remaining binding,80%
C#Cc1cnc(Nc2ccnc(CO)c2)nc1Nc1ccccc1S(C)(=O)=NC#N (stereo not shown),cell-free assay,,,1 µM,remaining signal,91%
N#Cc1ccc(NC(=O)Nc2ccccc2)cc1,cell-free assay,,competition with immobilised ligand,25 µM,remaining binding,65%
CO[C@@H]1[C@H](N(C)C(=O)c2ccccc2)C[C@H]2O[C@]1(C)n1c3ccccc3c3c4c(c5c6ccccc6n2c5c31)C(=O)NC4,enzyme activity,inhibitor,,1 µM,inhibition,33%
C[C@H]1CC[C@H](n2c3cnccc3c3cnc(Nc4ccc5c(n4)CCN(C(=O)CO)C5)nc32)CC1,cell-free assay,,,1 µM,remaining signal,2.6%
COc1ccc2oc(-c3ccc4nc(N)oc4c3)c/c(=N\c3ccccc3NC(=O)CCN)c2c1,binding,,,1 µM,remaining binding,113%
